Source: PubChem BioAssay (several laboratories)
Rows were chosen to be rich in hits. Some 3.9% of all compounds tested hit in one or more screens of this group.
AHR act = AHR activators, primary screen, cell-based, luminescence, luciferase reporter, human; Aryl hydrocarbon receptor (Homo sapiens), P35869; activation, % at 5 µM; AHR-responsive luciferase reporter cells; 320,000 tested, 2.5% active; in the data active means activation above about 47%
SR-BI HDL uptake = inhibitors of SR-BI mediated HDL lipid uptake, primary screen, ldlA[mSR-BI] cells, fluorescence, single point. AID 488896, 2010. inhibition, % at 12.5 µM. 320,000 tested, 0.96% active. Scavenger receptor class B member 1 (Mus musculus), Q61009. ldlA[mSR-BI] CHO cells, DiI-HDL uptake fluorescence, 3 h;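 active means mean replicate inhibition of at least 70% and a set share of replicates each scoring 70 or more; inconclusive means meets just one of the two criteria; inactive means fails both criteria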
GAA850 FXN act = FXN promoter activators, primary screen, cell-based, luciferase luminescence, HEK293 lucGAA850; HEK293 lucGAA850 FXN promoter luciferase reporter, 24 h; percent of 10 µM SAHA response; activation, % at 6 µM; 360,000 tested, 0.56% active; AID 540364, 2011;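 active means activation above the average of all compounds screened plus 3 SD, cutoff fixed separately per campaign, cut at about 7.5% in these data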
HIF act = HIF pathway transcriptional activators, primary screen, cell-based, U2OS HRE-luciferase, luminescence | U2OS HRE-luciferase reporter; normalized: DMSO 0%, desferrioxamine 100% | activation, % at 7.5 µM (by protocol) | 300,000 tested, 0.32% active;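 active means mean activation of at least 10% of the iron chelator positive control signal, with at least half of replicates also reaching 10%; inconclusive means mean and replicate majority disagree about reaching 10%; inactive means mean and most replicates under 10%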
SR-BI DiI-HDL act = activators of SR-BI mediated DiI-HDL uptake, primary screen, ldlA[mSR-BI] CHO cells, DiI fluorescence; AID 504775, 2011; 320,000 tested, 0.096% active; activation, % at 12.5 µM; 3 h; 100 = double the neutral-control signal;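 active means mean replicate activation of at least 60% and every replicate at or above 60%; inconclusive means mean or all-replicate condition met, but not both; inactive means mean below 60% and not all replicates reaching 60%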
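Test system: SR-BI-overexpressing, LDLR-lacking CHO cells; Medium: Ham's F12 with 0.5% BSA, HEPES 25 mM, pH 7.4; Schedule: 3 h, 37 °C; Technique: bottom-read fluorescence, 550/595 nm.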
ABCB6 inh 2 = ABCB6 transporter inhibitors, primary screen, K562-ABCB6 cells, flow cytometry, MLPCN library; ATP-binding cassette sub-family B member 6 (Homo sapiens), Q9NP58; K562-ABCB6 porphyrin accumulation, 1 h; active compounds read low; AID 602162, 2011; 360,000 tested, 0.19% active; fluorescence ratio to DMSO, % at 10 µM;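 active means fluorescence ratio to DMSO below 75%, the collection mean minus 3 SD; inconclusive means too few cells collected in the well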;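 further: signal is porphyrin accumulated inside mitochondria; lower ratio means ABCB6 inhibition with less porphyrin fluorescence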
Each line names hits and unclear results; the compound was inactive in the other large screens.

COc1cc(C(=O)NC(=S)Nc2ccc(N3CCCC3)cc2)cc(OC)c1OC	SR-BI HDL uptake 75
CCOC(=O)[C@@H]1[C@H]2COc3cc(OC)ccc3[C@@H]2N2C(=O)N(c3cccc(F)c3)C(=O)[C@]12C	none
CC(C)c1cc(N2CCC(=O)NC2=O)cc(C(=O)O)c1O	none
Brc1ccc2nc(-c3c[nH]c4ccccc34)cn2c1	SR-BI HDL uptake 84.5
O=C(NN=Cc1ccccc1OC(F)F)c1ccc(NS(=O)(=O)c2cccs2)cc1	SR-BI HDL uptake 82 (no result: HIF act)
CC(=O)c1cc2c(cc1NS(=O)(=O)c1ccccc1)OCO2	none
Cc1ccc(-n2ncc3c2CC(C)(C)CC3NC(=O)C2CCOCC2)cc1 (centres undefined)	none (no result: SR-BI DiI-HDL act)
CCOC(=O)c1csc(NC(=O)c2ccc(OCC)cc2)n1	none
Cc1c(-c2nc(-c3ccc(C(C)(C)C)cc3)no2)n(C)oc1=O	none
O=C(O)CCN1C(=O)NC2(CCCC2)C1=O	none
CCN(c1ccccc1)S(=O)(=O)c1ccc(C(=O)Nc2ccncc2)cc1	none
COc1cc(/C=C/C(=O)Nc2ccc(C(C)=O)cc2)cc(OC)c1OC	SR-BI HDL uptake 75
COc1ccc(C)cc1NC(=O)CN(c1ccc(C)cc1)S(C)(=O)=O	none
CN(C(=O)c1cccnc1)c1nnc(-c2ccccn2)s1	AHR act 53.8
O/N=C(\c1ccc(Cl)cc1)c1ncc(C(F)(F)F)cc1Cl	AHR act 79
Cn1c(=NC(=O)c2ccco2)sc2ccccc21	AHR act 71.1
Cc1ccc2nc3c(cc(C(=O)NC4CCCC4)c(=N)n3CCCn3ccnc3)c(=O)n2c1	none (no result: SR-BI HDL uptake, GAA850 FXN act, SR-BI DiI-HDL act, ABCB6 inh 2)
CCC(CO)n1c(SCc2cc(=O)oc3cc(C)ccc23)nc2ccccc2c1=O (centres undefined)	none
N#Cc1c(Nc2ccccc2)sc(C(=O)C2CC2)c1N	AHR act 48.6
O=C(NNC(=O)c1sccc1-n1cccc1)Nc1ccc(F)cc1	AHR act 62.4
Cc1c(-c2cc(Br)ccc2O)nc2cc3c(cc2c1C)OCO3	AHR act 63
O=C(NCCc1ccc(Cl)cc1)c1ncn[nH]1	none
CNC(=O)CSc1nc2c([nH]c3ccccc32)c(=O)n1CCOC	none
CCOC(=O)c1sc2nc(N3CCOCC3)c3c(c2c1N)CCCC3	SR-BI HDL uptake 73.9
O=C(CO/N=C1\CCCc2nonc21)Nc1ccc(Br)cc1	AHR act 78
O=C(NC1CC1)C1=C[C@@H](c2c[nH]c3ccccc23)C[C@@H](OCc2ccc(CO)cc2)O1	AHR act 76
Cc1ccc(CC(=O)NCCc2ccc(S(N)(=O)=O)cc2)cc1	none
CC(=O)NC(NC(C)=O)c1cccc(OCc2ccccc2)c1	none
CCCCC1(Br)C(=O)N(c2ccccc2)N(c2ccccc2)C1=O	none (no result: HIF act)
Cn1cc(CC(=O)N2CCN(c3ccc(Cl)cc3)CC2)c2ccccc21	HIF act 42.2
Cc1ccc(-n2[nH]c(C)c(/C=N/NC(=O)c3ccc(O)cc3O)c2=O)cc1	SR-BI HDL uptake 137.0
CC(C)(C)c1ccc(O)c(N)c1	AHR act 48 (no result: SR-BI HDL uptake, GAA850 FXN act, SR-BI DiI-HDL act, ABCB6 inh 2)
O=c1c2ccccc2nnn1-c1ccc(Br)cc1	AHR act 117.2
COC(=O)Nc1nnc(Cc2ccc(OC)cc2)s1	HIF act 39.8, SR-BI DiI-HDL act inconclusive
CCCc1cc(=O)oc2cc(C)cc(OCC(=O)NCC(O)c3ccccc3)c12 (centres undefined)	none
CCCCn1c(O)c(N=Nc2ccccc2O)c2ccccc21	AHR act 59.7 (no result: HIF act)
CCC(C(=O)OC)n1cnc2scc(-c3ccc(C)c(C)c3)c2c1=O (centres undefined)	none
COc1ccc(/C=C/c2c(-c3ccc(OC)cc3)oc3cccnc23)cc1	none
O=C(NC1=NCCS1)c1cccc(NC(=O)c2ccco2)c1	HIF act 11.7
CC1=C(N2CCCCC2)CCC1=O	none
CCCn1nc(NC(=O)CC(C)C)c2cc3ccccc3nc21	AHR act 78
Cc1cccc2sc(NNC(=O)c3cc(-c4cccs4)nc4ccccc34)nc12	SR-BI HDL uptake 72
CCOC(=O)N/N=C/c1ccc(N(CC)CC)cc1O	none
O=C(NN1C(=O)c2ccccc2NC12CCCCC2)c1ccccc1	none
COc1ccc(NC(=O)CN2CCc3ccccc3C2)cc1OC	none
Cn1c(CN2CCCCC2)nc2cc([N+](=O)[O-])ccc21	AHR act 67
COc1ccccc1Nc1ncc(C(=O)Nc2ccc(OC)c(OC)c2)c2ccccc12	SR-BI HDL uptake 83
COc1cccc(CC(=O)OCC(=O)N2CCN(c3ccc(F)cc3)CC2)c1	none
COc1ccccc1-c1cc(C(F)(F)F)nc(S(=O)(=O)CCCC(=O)NC(C)C)n1	HIF act 24.4
O=C(Nc1ccc2nn(-c3ccccc3)nc2c1)c1ccco1	none
O=C(CSc1ccc(-c2cccnc2)nn1)Nc1ccc(F)cc1F	AHR act 65
Cc1cccc2c3nc4ccccc4nc3n(C)c12	AHR act 69
O=C(O)Cc1sc(Nc2cccc3ccccc23)nc1-c1ccc(Cl)cc1	AHR act 56.3
CCC1=[N+](CC(=O)c2ccc(Br)cc2)CCn2c(C)ccc21	AHR act 73
CCOC(=O)/C(=N/Nc1ccccc1)c1csc(Nc2ccccc2)n1	SR-BI HDL uptake 95.1
O=C(NCc1ccco1)c1cc2nc(-c3ccc4c(c3)OCO4)cc(C(F)(F)F)n2n1	AHR act 63, SR-BI HDL uptake 72
Cc1ccc(C(=O)Nc2sc3c(c2C(=O)O)CCCCC3)o1	none (no result: SR-BI HDL uptake, SR-BI DiI-HDL act)
